Experiments:
HSP60/HSP10 = HSP60/HSP10 (Homo sapiens, UniProt P10809); assay: Inhibition of human HSP60 expressed in Escherichia coli Rosetta 2(DE3)/human HSP10 expressed in Escherichia coli Rosetta 2(DE3) pLysS cells assessed as reduction in HSP60/HSP10-mediated denatured pig heart mitochondrial MDH refolding by measuring MDH enzyme activity using sodium mesoxalate as substrate after 40 to 60 mins by spectrometric analysis
E. coli GroEL/ES [1] = molecular target: T1, E. coli GroEL/ES (Escherichia coli, UniProt P0A6F5); assay: Inhibition of Escherichia coli GroEL expressed in Escherichia coliDH5alpha/Escherichia coli GroES expressed in Escherichia coli BL21 (DE3) assessed as reduction in GroEL/GroES-mediated denatured pig heart mitochondrial MDH refolding by measuring MDH enzyme activity using sodium mesoxalate as substrate after 20 to 40 mins by spectrometric analysis
T1 sequence (P0A6F5 whole entry, looked up): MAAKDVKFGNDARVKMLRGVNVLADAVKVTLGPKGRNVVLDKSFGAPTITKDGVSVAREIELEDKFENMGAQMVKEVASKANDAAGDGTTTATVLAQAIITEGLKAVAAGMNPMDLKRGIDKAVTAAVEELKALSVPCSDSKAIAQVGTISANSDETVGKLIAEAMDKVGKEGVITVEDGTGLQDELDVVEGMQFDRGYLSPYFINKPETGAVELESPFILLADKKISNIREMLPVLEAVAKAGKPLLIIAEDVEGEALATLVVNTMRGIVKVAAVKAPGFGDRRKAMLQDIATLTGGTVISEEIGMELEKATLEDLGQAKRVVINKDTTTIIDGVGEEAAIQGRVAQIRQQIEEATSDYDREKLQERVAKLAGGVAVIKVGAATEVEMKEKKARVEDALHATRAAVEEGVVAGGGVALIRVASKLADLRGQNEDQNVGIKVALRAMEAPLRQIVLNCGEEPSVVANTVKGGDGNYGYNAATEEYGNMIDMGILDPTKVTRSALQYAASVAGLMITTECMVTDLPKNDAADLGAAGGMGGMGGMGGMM

[2] = tested on: Mycobacterium tuberculosis; assay: Antitubercular activity against Mycobacterium tuberculosis H37Rv after 5 days at 200 uM relative to control; format: functional; details: 120 h
Procedure, shortened: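 M. tuberculosis grown in liquid culture with compound at a fixed 200 μM for 5 days. Growth inhibition expressed as percent of control.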

[3] = molecular target: T2, Malate dehydrogenase, mitochondrial (Sus scrofa, UniProt P00346); assay: Inhibition of refolded pig heart mitochondrial MDH preincubated with Escherichia coli GroEL/GroES for 45 mins using sodium mesoxalate as substrate followed by compound addition and measured after 20 to 30 mins by spectrometric analysis
T2 sequence (P00346 whole entry): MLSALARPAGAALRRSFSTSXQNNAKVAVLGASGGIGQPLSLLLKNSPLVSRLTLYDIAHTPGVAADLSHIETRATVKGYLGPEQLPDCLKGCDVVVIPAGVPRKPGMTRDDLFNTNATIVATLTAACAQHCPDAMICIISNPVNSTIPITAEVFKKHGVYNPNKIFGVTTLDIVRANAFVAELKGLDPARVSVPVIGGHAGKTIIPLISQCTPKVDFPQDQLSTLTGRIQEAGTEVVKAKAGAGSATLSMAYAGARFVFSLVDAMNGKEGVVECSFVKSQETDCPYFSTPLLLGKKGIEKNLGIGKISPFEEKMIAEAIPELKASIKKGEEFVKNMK

[4] = Inhibition of refolded rhodanese (unknown origin) preincubated with Escherichia coli GroEL/GroES for 60 mins by measuring rhodanese enzyme activity followed by compound addition by Fe(SCN)3 dye based spectrometric analysis; design: species or system Homo sapiens
[5] = Cytotoxicity against human THLE3 cells assessed as reduction in cell viability after 48 hrs by Alamar blue assay; format: cell-based
Procedure, shortened: (§1)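 Alamar Blue viability read-out. Human liver (THLE-3) and kidney (HEK 293) cells incubated with compound for 48 h. Tested in dose-response to derive CC50.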

[6] = Cytotoxicity against human HEK293 cells assessed as reduction in cell viability after 48 hrs by Alamar blue assay; format: cell-based; procedure, shortened: as §1
E. coli GroEL/ES [7] = molecular target: T1, E. coli GroEL/ES; assay: Inhibition of Escherichia coli GroEL expressed in Escherichia coli DH5alpha/Escherichia coli GroES expressed in Escherichia coli BL21 (DE3) assessed as reduction in GroEL/GroES-mediated denatured rhodanese refolding by measuring rhodanese enzyme activity after 45 mins by Fe(SCN)3 dye based spectrometric analysis
[8] = molecular target: T3, Tyrosine-protein phosphatase non-receptor type 2 (Homo sapiens, UniProt P17706); assay: Inhibition of human PTPN2 expressed in Escherichia coli Rosetta 2 (DE3) using pNPP as substrate after 45 mins by spectrophotometric method
T3 sequence (P17706 whole entry): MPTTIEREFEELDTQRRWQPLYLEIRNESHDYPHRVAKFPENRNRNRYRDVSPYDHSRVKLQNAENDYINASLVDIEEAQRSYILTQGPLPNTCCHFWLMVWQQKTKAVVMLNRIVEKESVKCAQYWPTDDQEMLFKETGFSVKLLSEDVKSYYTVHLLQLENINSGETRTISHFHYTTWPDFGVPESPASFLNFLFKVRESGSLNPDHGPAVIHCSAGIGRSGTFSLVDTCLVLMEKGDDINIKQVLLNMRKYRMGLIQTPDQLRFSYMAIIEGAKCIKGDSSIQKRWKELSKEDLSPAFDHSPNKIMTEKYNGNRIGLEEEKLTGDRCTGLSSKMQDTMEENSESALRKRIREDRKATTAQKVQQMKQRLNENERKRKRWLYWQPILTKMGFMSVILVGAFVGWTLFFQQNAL

[9] = molecular target: T4, Tyrosine-protein phosphatase non-receptor type 1 (Homo sapiens, UniProt P18031); assay: Inhibition of human PTPN1 expressed in Escherichia coli Rosetta 2 (DE3) using pNPP as substrate after 45 mins by spectrophotometric method
T4 sequence (P18031 whole entry): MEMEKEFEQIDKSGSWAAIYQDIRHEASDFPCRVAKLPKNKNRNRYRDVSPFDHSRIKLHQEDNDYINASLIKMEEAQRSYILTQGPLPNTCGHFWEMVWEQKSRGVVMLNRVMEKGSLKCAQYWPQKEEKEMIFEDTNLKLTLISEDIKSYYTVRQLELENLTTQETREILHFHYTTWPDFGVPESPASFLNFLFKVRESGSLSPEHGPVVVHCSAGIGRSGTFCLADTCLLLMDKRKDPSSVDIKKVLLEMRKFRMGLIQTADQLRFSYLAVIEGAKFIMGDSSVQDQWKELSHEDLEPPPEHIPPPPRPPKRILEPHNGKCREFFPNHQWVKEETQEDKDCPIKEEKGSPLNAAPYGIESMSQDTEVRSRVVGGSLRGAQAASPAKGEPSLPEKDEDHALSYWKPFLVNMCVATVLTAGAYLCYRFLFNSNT

[10] = molecular target: T5, Tyrosine-protein phosphatase non-receptor type 5 (Homo sapiens, UniProt P54829); assay: Inhibition of human PTPN5 expressed in Escherichia coli Rosetta 2 (DE3) using pNPP as substrate after 45 mins by spectrophotometric method
T5 sequence (P54829 whole entry): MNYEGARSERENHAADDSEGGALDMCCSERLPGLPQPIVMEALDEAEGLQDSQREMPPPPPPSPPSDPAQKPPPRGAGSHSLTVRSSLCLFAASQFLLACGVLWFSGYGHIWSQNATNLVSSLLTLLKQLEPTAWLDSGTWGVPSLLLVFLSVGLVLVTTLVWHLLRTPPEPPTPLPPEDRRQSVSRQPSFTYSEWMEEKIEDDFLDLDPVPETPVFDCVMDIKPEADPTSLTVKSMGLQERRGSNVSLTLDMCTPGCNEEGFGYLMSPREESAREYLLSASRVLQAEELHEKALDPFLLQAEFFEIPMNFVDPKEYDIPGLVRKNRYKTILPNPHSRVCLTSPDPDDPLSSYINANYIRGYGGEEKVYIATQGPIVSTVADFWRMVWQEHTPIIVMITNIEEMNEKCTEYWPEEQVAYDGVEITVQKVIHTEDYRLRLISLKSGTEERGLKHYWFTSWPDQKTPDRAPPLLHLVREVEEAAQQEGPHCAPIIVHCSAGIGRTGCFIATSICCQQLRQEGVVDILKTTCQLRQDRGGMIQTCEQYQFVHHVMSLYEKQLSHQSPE

[11] = molecular target: T6, Phosphotyrosine protein phosphatase (Mycobacterium tuberculosis, UniProt A0A045ISB3); assay: Inhibition of Mycobacterium tuberculosis His-tagged PtpB expressed in Escherichia coli Rosetta 2 (DE3) using pNPP as substrate after 30 mins by spectrophotometric method
T6 sequence (A0A045ISB3 whole entry): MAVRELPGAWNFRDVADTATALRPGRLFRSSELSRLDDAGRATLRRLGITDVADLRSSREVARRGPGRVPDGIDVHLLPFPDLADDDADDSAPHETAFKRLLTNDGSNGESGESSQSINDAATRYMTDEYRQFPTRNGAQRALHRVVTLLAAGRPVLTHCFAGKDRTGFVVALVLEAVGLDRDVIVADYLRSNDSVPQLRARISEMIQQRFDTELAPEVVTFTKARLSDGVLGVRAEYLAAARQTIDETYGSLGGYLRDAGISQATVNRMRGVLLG

[12] = tested on: Mycobacterium tuberculosis; assay: Antitubercular activity against Mycobacterium tuberculosis H37Rv after 5 days; format: functional, organism-based; details: 120 h

Sequence of HSP60/HSP10 (P10809 whole entry): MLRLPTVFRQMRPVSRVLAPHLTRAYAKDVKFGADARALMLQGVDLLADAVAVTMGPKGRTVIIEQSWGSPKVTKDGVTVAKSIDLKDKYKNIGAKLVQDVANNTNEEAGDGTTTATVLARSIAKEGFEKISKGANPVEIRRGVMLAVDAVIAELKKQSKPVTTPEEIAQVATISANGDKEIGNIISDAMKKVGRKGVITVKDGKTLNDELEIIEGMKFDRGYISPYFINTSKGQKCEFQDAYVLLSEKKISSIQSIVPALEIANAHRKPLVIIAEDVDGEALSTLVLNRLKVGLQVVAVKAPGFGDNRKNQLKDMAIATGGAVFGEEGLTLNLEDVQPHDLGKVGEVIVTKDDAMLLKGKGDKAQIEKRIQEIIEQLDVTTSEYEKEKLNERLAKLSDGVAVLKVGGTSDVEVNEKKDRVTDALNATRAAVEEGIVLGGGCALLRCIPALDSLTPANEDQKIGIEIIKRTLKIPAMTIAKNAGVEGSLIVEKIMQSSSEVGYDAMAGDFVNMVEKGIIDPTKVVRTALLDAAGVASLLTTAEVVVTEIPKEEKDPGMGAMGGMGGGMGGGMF
Sequence of HSP60/HSP10 (P61604 whole entry, further chain): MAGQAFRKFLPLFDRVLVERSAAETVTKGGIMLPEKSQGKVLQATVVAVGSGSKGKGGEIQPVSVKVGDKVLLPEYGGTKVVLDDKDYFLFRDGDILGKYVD

Structure (SMILES)	IC50 (HSP60/HSP10) [µM]	IC50 (E. coli GroEL/ES [1]) [µM]	inhibition at 200 µM [2] [%]	IC50 [3] [µM]	IC50 [4] [µM]	CC50 at 48 h [5] [µM]	CC50 at 48 h [6] [µM]	IC50 (E. coli GroEL/ES [7]) [µM]	IC50 [8] [µM]	IC50 [9] [µM]	IC50 [10] [µM]	IC50 [11] [µM]	EC50 [12] [µM]
O=S(=O)(Nc1ccc2oc(-c3ccccc3)nc2c1)c1ccc(F)cc1	> 100	> 100	47	> 63	> 100	38	68	195	61	78	41	85	
O=S(=O)(Nc1ccc(-c2nc3ccccc3o2)cc1)c1ccc(Cl)c(C(F)(F)F)c1	12	23	18	> 63	> 100	81	69	67	28	28	34	29	
O=S(=O)(Nc1ccc(-c2nc3ccccc3o2)cc1)c1cccc(O)c1	62		61	> 63	> 100	97	> 100		> 100	> 100	84	79	189
O=S(=O)(Nc1ccc2oc(-c3ccccc3)nc2c1)c1cccc(C(F)(F)F)c1	> 100	95	41	> 63	> 100	58	> 100	180	76	83	45	77	
COc1ccc(S(=O)(=O)Nc2ccc3oc(-c4ccccc4)nc3c2)cc1	> 100		75	> 63	> 100	53	91		50	46	37	73	167
Cc1cccc(S(=O)(=O)Nc2ccc3oc(-c4ccccc4)nc3c2)c1	> 100		82	> 63	> 100	38	69		57	53	39	63	161
O=S(=O)(Nc1ccc2oc(-c3ccccc3)nc2c1)c1cccc(F)c1	> 100		56	> 63	> 100	41	68		> 100	71	42	93	> 200
COc1cccc(S(=O)(=O)Nc2ccc(-c3nc4ccccc4o3)cc2)c1	80		74	> 63	> 100	84	> 100		67	51	48	67	156
COc1ccc(S(=O)(=O)Nc2ccc(-c3nc4ccccc4o3)cc2)cc1	> 100		72	> 63	> 100	86	> 100		53	42	45	61	179
O=S(=O)(Nc1ccc(-c2nc3ccccc3o2)cc1)c1ccc(O)cc1	78		77	> 63	> 100	> 100	> 100		> 100	70	81	93	> 200
Nc1ccc(S(=O)(=O)Nc2ccc(-c3nc4cc(NS(=O)(=O)c5ccc(N)cc5)ccc4o3)cc2)cc1			51						32	27	41	16	> 200
